The text below walks through data of ChEMBL document CHEMBL2046370, “Beta-carboline alkaloids derived from the ascidian Synoicum sp” (Bioorg Med Chem, 2012).

In test [1] the test system is Trichophyton mentagrophytes. As to the kind of experiment: Antifungal activity against Trichophyton mentagrophytes IFO 40996 after 48 to 72 hrs. Format: functional.
A further test concerns Bacillus subtilis. As to the kind of experiment: Antibacterial activity against Bacillus subtilis ATCC 6633 after 24 hrs. Conditions: ATCC 6633, 24 h. Format: functional.
Another test concerns Staphylococcus aureus. In words: Antibacterial activity against Staphylococcus aureus ATCC 6538p after 24 hrs. It counts as functional.
In the next test the test system is Candida albicans. In words: Antifungal activity against Candida albicans ATCC 10231 after 48 to 72 hrs. It counts as functional.
Another test concerns the target T1, Sortase A (Staphylococcus aureus, UniProt Q9S446).
T1 sequence (Q9S446 whole entry): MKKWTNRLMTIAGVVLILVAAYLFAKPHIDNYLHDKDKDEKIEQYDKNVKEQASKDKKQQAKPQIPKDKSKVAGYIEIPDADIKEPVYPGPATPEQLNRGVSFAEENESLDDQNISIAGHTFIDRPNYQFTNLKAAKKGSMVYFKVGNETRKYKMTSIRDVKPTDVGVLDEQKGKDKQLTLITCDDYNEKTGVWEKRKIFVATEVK
In words: Inhibition of Staphylococcus aureus ATCC 6538p recombinant SrtA. Also noted: species or system ATCC 6538p r.

Test [2] can be described thus: Inhibition of porcine cerebral cortex Na+/K+ ATPase assessed as formation of fluorescent 3-O-methylfluorescein from 3-O-methylfluorescein phosphate by fluorometry. Format: tissue-based, Sus scrofa.
For the next test, the system named is Escherichia coli. In words: Antibacterial activity against Escherichia coli ATCC 35270 after 24 hrs. It counts as functional. The settings on record: ATCC 35270, 24 h.
The next test concerns A549. In words: Cytotoxicity against human A549 cells by MTT assay. Conditions: read-out: LC50 (the source's name). It counts as functional. In general terms: Tetrazolium assays rely on reduction of a dye to a coloured formazan, in cell work by metabolically active cells.
The subject of a further test is Trichophyton rubrum. In words: Antifungal activity against Trichophyton rubrum IFO 9185 after 48 to 72 hrs. Format: functional.
For a further test, the target named is Isocitrate lyase (Candida albicans, UniProt Q9P8Q7). As to the kind of experiment: Inhibition of Candida albicans recombinant ICL assessed as formation of glyoxylate phenylhydrazone by spectrophotometry. In a few lines: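 Recombinant enzyme assayed spectrophotometrically with isocitrate and phenylhydrazine present. Absorbance at 324 nm was monitored for glyoxylate phenylhydrazone formation, and IC50 was determined.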
Sequence of Isocitrate lyase (Q9P8Q7 whole entry): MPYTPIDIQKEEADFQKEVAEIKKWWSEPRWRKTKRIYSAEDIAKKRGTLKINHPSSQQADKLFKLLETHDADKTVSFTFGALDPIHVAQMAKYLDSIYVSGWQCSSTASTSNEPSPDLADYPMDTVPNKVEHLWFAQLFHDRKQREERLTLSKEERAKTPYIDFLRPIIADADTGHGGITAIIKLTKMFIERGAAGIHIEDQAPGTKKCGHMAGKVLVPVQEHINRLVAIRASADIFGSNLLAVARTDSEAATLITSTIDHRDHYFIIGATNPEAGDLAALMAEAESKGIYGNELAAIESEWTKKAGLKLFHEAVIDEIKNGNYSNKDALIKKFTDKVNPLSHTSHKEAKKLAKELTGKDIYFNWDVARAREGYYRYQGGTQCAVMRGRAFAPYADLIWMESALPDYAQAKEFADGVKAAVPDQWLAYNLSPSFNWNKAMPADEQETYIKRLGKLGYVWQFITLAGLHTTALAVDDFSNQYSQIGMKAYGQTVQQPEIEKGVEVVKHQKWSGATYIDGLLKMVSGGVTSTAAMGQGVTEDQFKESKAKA

A further test deals with Proteus vulgaris. As to the kind of experiment: Antibacterial activity against Proteus vulgaris ATCC 3851 after 24 hrs. Format: functional. Conditions: ATCC 3851, 24 h.
The next test has as its system Aspergillus fumigatus. In words: Antifungal activity against Aspergillus fumigatus HIC 6094 after 48 to 72 hrs. Format: functional.
The test system of the next test is Salmonella typhimurium. In words: Antibacterial activity against Salmonella typhimurium ATCC 14028 after 24 hrs. Format: functional, Salmonella enterica subsp. enterica serovar Typhimurium. The settings on record: Salmonella enterica, ATCC 14028, 24 h.
For the next test, the system named is Micrococcus luteus. As to the kind of experiment: Antibacterial activity against Micrococcus luteus IFC 12708 after 24 hrs. Format: functional. Conditions: IFC 12708, 24 h.

≈ marks a conversion by molar mass, not a printed value.

For orientation: MIC means the lowest concentration found to suppress growth. Lower therefore signals inhibition by little substance. As usually defined, the IC50 is the midpoint of a concentration-inhibition curve.

Consider `O=C(c1ccc(O)cc1)c1nccc2c1[nH]c1ccc(Br)cc12` [EUDISTOMIN Y2], for which the MIC in test [1] is over 100 µg/mL; against Bacillus subtilis it was 25 µg/mL (≈ 68.1 µM); against Staphylococcus aureus, 50 µg/mL (≈ 136 µM); against Candida albicans, 6.25 µg/mL (≈ 17 µM); in the test with Escherichia coli it was over 100 µg/mL; in the test on Trichophyton rubrum, over 100 µg/mL. Further, the MIC is 25 µg/mL (≈ 68.1 µM) against Proteus vulgaris, over 100 µg/mL in the test on Aspergillus fumigatus, 50 µg/mL (≈ 136 µM) in the test on Salmonella typhimurium and 25 µg/mL (≈ 68.1 µM) in the test with Micrococcus luteus. Moreover, the IC50 was over 272 µM at Sortase A, 209 µM in test [2] and 50.2 µM at Isocitrate lyase. Besides, in the test with A549, the CC50 amounted to 65.6 µM.
